Assay results gathered from unrelated publications.
Each line is one published result; the experiments were not run side by side.
Organism: Mycolicibacterium smegmatis
Observed: microbial growth

Compound	technique	strain	time	MIC
COC1C(C(OC2OC(C(=O)NC3CCCCNC3=O)=CC(O)C2O)C(N)=O)OC(n2ccc(=O)[nH]c2=O)C1OC (stereo not shown)	broth dilution	ATCC607		> 200 µg/mL
CC(C)=CCC/C(C)=C/CNCCOC(C)(C)C				50 µg/mL
Nc1ccc(C(=O)O)c(O)c1	broth dilution	MC^2155		1.25 µg/mL
CNC(C)C1CCC(N)C(OC2C(N)CC(N)C(OC3OCC(C)(O)C(NC)C3O)C2O)O1 (stereo not shown)	broth dilution		72 h	1 µg/mL
CC(C)=CCC/C(C)=C/COCC(=O)NC1C2CC3CC(C2)CC1C3 (stereo not shown)				25 µg/mL
O=C(Nc1ccc2c(c1)OC(F)(F)O2)Nc1ccc(Cl)c(C(F)(F)F)c1		MC2155		6 µM
CCC(C)(C)C(=O)Oc1ccccc1C(=O)Nc1ncc([N+](=O)[O-])s1	agar dilution	MC^2155		> 25 µM
CC[C@@H](CO)NCCN[C@@H](CC)CO	resazurin	ATCC607	72 h	0.39 µg/mL
CC(C)=CCC/C(C)=C/CNCCNC1C2CC3CC(C2)CC1C3 (stereo not shown)				3.1 µg/mL
C[C@@H]([C@H](N)C(=O)N[C@H](C(=O)O)[C@H]1O[C@@H](n2ccc(=O)[nH]c2=O)[C@H](O)[C@@H]1O)[C@H](O)c1ccc(O)cn1	resazurin	ATCC607	72 h	> 50 µg/mL
NNC(=O)c1ccncc1	agar dilution			12.5 µg/mL
CN[C@H](CC(C)C)C(=O)N[C@H]1C(=O)N[C@@H](CC(N)=O)C(=O)N[C@H]2C(=O)N[C@H]3C(=O)N[C@H](C(=O)N[C@H](C(=O)O)c4cc(O)cc(O)c4-c4cc3ccc4O)[C@H](O)c3ccc(c(Cl)c3)Oc3cc2cc(c3O[C@@H]2O[C@H](CO)[C@@H](O)[C@H](O)[C@H]2O[C@H]2C[C@](C)(N)[C@H](O)[C@H](C)O2)Oc2ccc(cc2Cl)[C@H]1O	resazurin	MC^2155	24 h	0.78 µg/mL
CC(C)=CCC/C(C)=C/COCCNC1C2CC3CC(C2)CC1C3 (stereo not shown)				6.2 µg/mL
COc1nc2ccc(Br)cc2cc1[C@@H](c1ccccc1)[C@@](O)(CCN(C)C)c1cccc2ccccc12				0.03 µg/mL
CO[C@H]1/C=C/O[C@@]2(C)Oc3c(C)c(O)c4c(O)c(c(/C=N/N5CCN(C)CC5)c(O)c4c3C2=O)NC(=O)/C(C)=C\C=C\[C@H](C)[C@H](O)[C@@H](C)[C@@H](O)[C@@H](C)[C@H](OC(C)=O)[C@@H]1C	broth dilution			162 µM
O=C(Nc1ccccc1)Nc1ncc([N+](=O)[O-])s1	agar dilution	MC^2155		> 100 µM
CO[C@H]1/C=C/O[C@@]2(C)Oc3c(C)c(O)c4c(O)c(c(/C=N/N5CCN(C)CC5)c(O)c4c3C2=O)NC(=O)/C(C)=C\C=C\[C@H](C)[C@H](O)[C@@H](C)[C@@H](O)[C@@H](C)[C@H](OC(C)=O)[C@@H]1C	resazurin	ATCC607	72 h	1.58 µg/mL
CO[C@H]1/C=C/O[C@@]2(C)Oc3c(C)c(O)c4c(O)c(c(/C=N/N5CCN(C)CC5)c(O)c4c3C2=O)NC(=O)/C(C)=C\C=C\[C@H](C)[C@H](O)[C@@H](C)[C@@H](O)[C@@H](C)[C@H](OC(C)=O)[C@@H]1C	broth dilution	ATCC607		> 200 µg/mL
CO[C@H]1/C=C/O[C@@]2(C)Oc3c(C)c(O)c4c(O)c(c(/C=N/N5CCN(C)CC5)c(O)c4c3C2=O)NC(=O)/C(C)=C\C=C\[C@H](C)[C@H](O)[C@@H](C)[C@@H](O)[C@@H](C)[C@H](OC(C)=O)[C@@H]1C				2 µg/mL
